Only some compounds are listed: those with a hit (about 0.86% of all), similar ones and a draw of the others.
APJ ag: APJ receptor agonism | actives 0.11% (n = 330,000) | P35414 | activation, % at 20 µM | CHO-K1 APJ PathHunter beta-arrestin, luminescence; 0% DMSO wells, 100% apelin;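 active means activation more than six SD over the plate average, tested at 20 µM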;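 further: 0% = DMSO alone and 100% = apelin-13 at 10 nM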
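Assay system: engineered CHO-K1 APJ arrestin reporter cells; Amount: 1000 CHO-K1 reporter cells seeded per well; Dosing: one dose, 20 µM compound, 1% DMSO; Times: compound stimulation 90 min at 25 °C, detection 60 min; Measured by: luminescent beta-gal fragment complementation, chemiluminescent substrate; Read-out: APJ–arrestin association signal; Controls: DMSO vs Apelin-13 10 nM.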
APJ antagonist: antagonists of human APJ apelin receptor; P35414; CHO-K1 APJ beta-arrestin complementation, luminescence; inhibition, % at 20 µM; actives 0.32% (n = 330,000);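 active means inhibition above about 40% at 20 µM, limit read from the data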;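 further: cells challenged with 10 nM apelin-13 agonist together with compound; plate controls were apelin-13 plus DMSO wells for no effect and DMSO wells lacking apelin-13 for full effect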
iPSC survival up: hiPSC single-cell survival enhancement. survival enhancement, % at 20 µM. ATPlite luminescence; 100% = ROCK inhibitor wells, 0% = DMSO. actives 0.044% (n = 360,000); in the data active means survival enhancement above about 18%;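 further: cells exposed to compounds for 16 hours before the ATP read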
CXCR6 block: blocks human CXCR6 beta-arrestin recruitment; actives 0.36% (n = 360,000); CHO-K1 PathHunter CXCR6 beta-arrestin, luminescence; AID 602244; inhibition, % at 20 µM; in the data active means inhibition above about 34%, passing the limit was not always enough;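 further: antagonist mode with CXCL16 agonist at 10 nM final; 0% = 10 nM CXCL16 with DMSO and 100% = unstimulated wells without agonist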
CCR6 antagonist: antagonists of human CCR6 receptor; P51684; CHO-K1 CCR6 PathHunter beta-arrestin, luminescence, CCL20-stimulated; inhibition, % at 20 µM; actives 0.49% (n = 340,000); AID 493098;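 active means compounds whose inhibition of the agonist-driven luminescence signal at 20 µM reaches about 50%, limit read from the data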;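 further: cells stimulated with CCL20 at 14 nM final; plate controls were DMSO with CCL20 for no effect and DMSO without agonist for full effect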
DAGLB inhibitor: blocks human DAGLB lipase activity. HEK293T DAGLB membrane lysate, EnzChek fluorogenic substrate. inhibition, % at 5.17 µM. actives 0.059% (n = 340,000); in the data active means inhibition above about 34%;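 further: 0% = enzyme with vehicle and 100% = wells lacking enzyme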
Target sequence (Q8NCG7 whole entry, looked up): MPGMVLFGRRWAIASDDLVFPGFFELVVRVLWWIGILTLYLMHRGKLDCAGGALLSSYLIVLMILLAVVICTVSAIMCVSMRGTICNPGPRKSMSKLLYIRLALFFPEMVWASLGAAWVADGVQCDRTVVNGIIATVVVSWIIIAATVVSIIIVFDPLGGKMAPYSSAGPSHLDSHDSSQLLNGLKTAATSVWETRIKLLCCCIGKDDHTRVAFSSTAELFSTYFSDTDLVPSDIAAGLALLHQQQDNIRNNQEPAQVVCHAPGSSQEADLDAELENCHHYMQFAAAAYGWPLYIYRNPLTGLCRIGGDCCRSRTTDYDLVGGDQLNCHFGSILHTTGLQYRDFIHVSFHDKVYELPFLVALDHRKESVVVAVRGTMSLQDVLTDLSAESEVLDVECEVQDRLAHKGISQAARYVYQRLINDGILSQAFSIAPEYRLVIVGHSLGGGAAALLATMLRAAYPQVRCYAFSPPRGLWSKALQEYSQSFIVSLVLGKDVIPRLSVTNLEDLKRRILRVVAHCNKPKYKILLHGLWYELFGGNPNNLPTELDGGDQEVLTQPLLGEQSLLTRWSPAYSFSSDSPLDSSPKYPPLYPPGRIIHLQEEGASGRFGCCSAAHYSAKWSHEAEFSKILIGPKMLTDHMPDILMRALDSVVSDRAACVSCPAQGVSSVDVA
DAGLB confirm: DAGLB (human) inhibition, confirmation screen | shares compounds with DAGLB inhibitor | HEK293T DAGLB membrane lysate, EnzChek fluorogenic substrate | inhibition, % at 5.17 µM | actives 73% (n = 190);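 active means mean inhibition over triplicate wells above a set limit taken from the primary lipase screen, cut at about 34% in these data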;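 further: 0% = DAGLB with DMSO and 100% = wells lacking DAGLB enzyme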
Starred values were filed as active, the others as inactive; . = no result given.

SMILES	APJ ag	APJ antagonist	iPSC survival up	CXCR6 block	CCR6 antagonist	DAGLB inhibitor	DAGLB confirm
CC(=O)c1cccc(NC(=O)N2C3CCC2CC(NC(=O)C2CC2)C3)c1 (stereo not drawn)	-4	-9	2	-3	4	-3	.
COc1ccc(S(=O)(=O)N2CCOCC2)cc1N=Nc1sc(N)nc1-c1ccccc1	-8	40	-1	20	36	56*	92*
CCOC(=O)c1ccc(NC(=O)CSc2nc3sc(C(=O)O)c(C)c3c(=O)[nH]2)cc1	-1	8	5	9	17	-1	.
O=[N+]([O-])c1cc(-c2ccccc2)cc([N+](=O)[O-])c1O	.	.	2	28	44	43*	53*
COc1cc(N=Nc2ccc(Br)cc2)cc(C=O)c1O	.	.	1	53*	.	38*	28
Cc1ccc(S(=O)(=O)c2nc(Cc3ccccc3)oc2N2CCOCC2)cc1	0	-2	0	3	-9	3	.
CN(C)c1ccc(N=Nc2ccc(S(N)(=O)=O)cc2)cc1	-8	24	1	20	29	39*	39*
C=CCn1c(O)c(C2=c3ccccc3=NC2=O)sc1=Nc1ccc(O)cc1	-5	15	-1	27	41	36*	34
COc1cccc(C(=O)NNc2c3ccccc3nc3ccccc23)c1	-6	23	0	29	43	45*	44*
CCCCC(OC(=O)CN1C(=O)COc2ccccc21)C(=O)NC1CCCCC1 (stereo not drawn)	-1	8	0	-7	14	-3	.
Brc1ccc(N/N=C(/N=Nc2nn[nH]n2)c2ccccc2)cc1	-5	24	-1	35	52*	46*	78*
CCC(CC)C(=O)N(C)c1c(C)nc2c(OCc3ccccc3C)cccn12	.	.	-1	1	.	.	.
COc1ccc(N/C=C2\C(=O)CCc3c2oc2cc(Cl)c(O)c(Cl)c32)cc1	-2	9	0	9	12	36*	38*
COc1ccccc1/C=N\Nc1ccccc1[N+](=O)[O-]	-5	17	-1	18	26	35*	37*
O=C(CCC(=O)c1cccs1)OCC(=O)c1ccc(F)cc1	-6	8	-2	-8	-7	-3	.
O=C(O)c1cc(S(=O)(=O)Nc2cc(Cl)ccc2Oc2ccccc2)ccc1O	-4	10	3	4	-1	39*	38*
C/C(=N\Nc1ccc(S(N)(=O)=O)cc1[N+](=O)[O-])c1ccc2c(c1)OCO2	.	.	0	13	32	37*	42*
COc1ccc(CN2C(=O)c3ccccc3C2c2nnnn2-c2c(C)cccc2C)cc1OC (stereo not drawn)	.	.	0	-4	.	.	.
COc1ccc(S(=O)(=O)/N=C2\C=C(Nc3ccc(O)cc3)C(=O)c3ccccc32)cc1	-6	29	0	38	.	55*	50*
CCc1ccc(NC(=S)Nc2ccc(S(=O)(=O)Nc3ncccn3)cc2)cc1	-2	12	-1	5	7	54*	-1
CC(C)(C)c1cc(CNC(=O)C2CCC(=O)N(Cc3ccccc3F)C2)[nH]n1 (stereo not drawn)	.	.	0	2	.	1	.
CCCCCCCCCCC[C@@H](C[C@@H]1OC(=O)[C@H]1CCCCCC)OC(=O)[C@H](CC(C)C)NC=O	-8	4	-2	10	18	49*	86*
COC(=O)c1ccccc1NCC(=O)c1ccc(OC)cc1	-10	-7	0	14	37	0	.
COc1ccccc1C(=O)O/N=C(\N)c1ccccc1Cl	3	-38	3	-6	-9	0	.
O=C(C1=C(O)C(=O)N(CCN2CCOCC2)C1c1cccc(O)c1)c1cc2ccccc2o1 (stereo not drawn)	-2	24	0	-2	7	0	.
SMILES	APJ ag	APJ antagonist	iPSC survival up	CXCR6 block	CCR6 antagonist	DAGLB inhibitor	DAGLB confirm
O=C(c1cc(O)c(O)c([N+](=O)[O-])c1)c1ccccc1F	0	19	-3	11	30	38*	23
Cc1c(C(=O)Nc2nccs2)oc2ccc(Br)cc12	-1	5	0	0	1	-2	.
COc1ccccc1NC1=C(Cl)C(=O)OC1OC(=O)c1ccco1 (stereo not drawn)	-3	0	0	2	-9	12	.
CCC(C)(O)c1[nH]c2ccc(C(=O)OC)cc2c1C (stereo not drawn)	0	-34	8	-8	-5	1	.
CC(C)COc1ccc(CNC(=S)Nc2ccccc2)cc1Cl	-1	10	-1	-19	-1	-7	.
COc1cc(/C=N/Nc2ccccc2[N+](=O)[O-])cc(OC)c1O	1	13	0	1	12	39*	49*
Nc1ccc(O)c2c1C(=O)c1ccccc1C2=O	-6	-51	0	19	33	30	.
CCN(CCCNc1cc2c(c(N)c1S(=O)(=O)O)C(=O)c1ccccc1C2=O)c1ccccc1	.	.	1	35	.	36*	39*
COc1cc(S(=O)(=O)NC2CCCC2)ccc1-n1cnnn1	1	-1	0	-10	19	-2	.
COc1cccc(CNC(=O)N[C@@H](C)C(=O)O)c1	-4	1	0	-3	6	-4	.
CCCN1C(=O)/C(=C/C=C2\N(CC)c3ccccc3C2(C)C)SC1=S	-12	15	-2	20	34	-13	.
COc1ccc(C(=O)NCc2nnc(SCC(=O)Nc3cc(OC)ccc3OC)o2)cc1	-1	11	0	6	8	-1	.
Cc1cccc(NC(=O)NNC(=O)CCc2ccccc2)c1	1	11	1	5	-4	1	.
CCCCn1nc(CC(=O)NCCN(CC)CC)c2ccccc2c1=O	-2	-18	1	2	3	-1	.
Nc1nc(-c2ccccc2)c(N=Nc2cccnc2)s1	-1	19	0	13	26	51*	50*
CC(=O)Nc1ccc(C=NNc2ccc(S(=O)(=O)Nc3ccccc3C(=O)O)cc2[N+](=O)[O-])cc1	-5	2	0	24	35	37*	56*
COC(=O)c1ccccc1NCc1cc(=O)oc2cc(O)c(O)cc12	-1	-6	-1	0	3	48*	34*
